In the library only some 1.8% were active in any assay of this set; here they are far more common.
SUMO1-SIM PPI – alters human SUMO1 binding to SIM partners. P63165. SUMO1 binding to a labelled peptide, TR-FRET, 1 h. inhibition, % at 20 µM. 360,000 compounds, 0.33% hits; in the data active = inhibition above about 37%
Target sequence (P63165 whole entry, looked up): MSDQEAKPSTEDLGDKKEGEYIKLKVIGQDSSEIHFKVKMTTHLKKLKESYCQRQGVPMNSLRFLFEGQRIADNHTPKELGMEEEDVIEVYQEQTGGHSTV
Scp-1 inhibitor – Scp-1 (human) phosphatase inhibition; Q9GZU7; Recombinant Scp1, phosphopeptide, malachite green phosphate absorbance; inhibition, % at 20 µM; 340,000 compounds, 0.88% hits; AID 493091;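 active = inhibition above about 50% at 20 µM, limit read from the data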
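System: SCP-1 catalytic domain; Reagent: Phospho 17-mer peptide substrate; Doses: one concentration, 20 µM, with 1.0% DMSO; Incubation: 45 min room-temperature reaction, 5 min colour, 30 min stabiliser; Signal: Phosphate-binding colour reagent, absorbance read at 630 nm.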
DNMT1 block – blocks human DNA methyltransferase DNMT1; P26358; DNMT1 molecular beacon, Hinp1I cleavage, fluorescence; inhibition (reported as % activation of signal), % at 10 µM; 360,000 compounds, 0.83% hits; AID 588458; in the data active = inhibition above about 50%
STEP inh – blocks human striatal-enriched tyrosine phosphatase; AID 588621; P54829; 360,000 compounds, 0.25% hits; recombinant STEP, OMFP fluorogenic substrate, fluorescence; inhibition, % at 20 µM;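 active = inhibition at 20 µM, scaled per plate between control wells, above about 37%, limit read from the data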
Target sequence (P54829 whole entry, looked up): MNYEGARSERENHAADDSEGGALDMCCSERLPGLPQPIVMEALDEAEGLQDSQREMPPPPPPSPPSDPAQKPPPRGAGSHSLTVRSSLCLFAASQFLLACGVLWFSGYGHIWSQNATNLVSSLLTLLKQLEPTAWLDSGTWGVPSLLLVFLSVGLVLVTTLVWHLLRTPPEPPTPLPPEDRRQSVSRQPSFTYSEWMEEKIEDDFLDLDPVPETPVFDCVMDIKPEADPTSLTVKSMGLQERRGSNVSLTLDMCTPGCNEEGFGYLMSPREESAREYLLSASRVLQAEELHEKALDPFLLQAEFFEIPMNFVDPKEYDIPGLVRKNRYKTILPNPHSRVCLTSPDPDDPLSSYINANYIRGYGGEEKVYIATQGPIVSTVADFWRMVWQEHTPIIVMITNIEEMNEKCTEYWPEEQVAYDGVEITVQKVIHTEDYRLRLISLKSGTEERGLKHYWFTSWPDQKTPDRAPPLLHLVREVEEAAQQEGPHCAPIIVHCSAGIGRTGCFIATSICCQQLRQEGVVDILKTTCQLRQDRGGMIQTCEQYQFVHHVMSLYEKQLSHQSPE
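Assay system: isolated STEP enzyme / Timing: 20 min at room temperature, dark / Doses: 20 µM, 1% DMSO / Technique: fluorescence intensity, excitation 480 nm, emission 540 nm / Reagent: fluorogenic phosphatase substrate OMFP at 25 µM final / Measure: percent inhibition scaled to no-enzyme and uninhibited-enzyme controls, plate-pattern corrected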
LMPTP inh – blocks human LMPTP phosphatase; recombinant LMPTP-A, OMFP fluorogenic substrate, fluorescence intensity; inhibition, % at 20 µM; 360,000 compounds, 0.22% hits; AID 651560;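 active = compounds that cut the enzyme signal by at least half of the control window in the single-dose screen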
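Buffer or medium: Bis-Tris pH 6.0, DTT, detergent; Assay system: LMPTP-A enzyme; Quantity: 0.625 nM enzyme; Detection: endpoint fluorescence intensity; Times: 50 min dark incubation at room temperature; Controls: substrate-only low control, DMSO enzyme-plus-substrate high control; Doses: single 20 µM dose; Read-out: percent inhibition versus substrate-only and uninhibited controls; Reagent: 400 µM OMFP.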
Each line names hits and unclear results; the compound was inactive in the other large screens; ! = not confirmed by another sample.

CCc1nc2ccc(C(=O)NCc3ccc(OC)cc3)cn2c1N(CCC(C)C)CCN(C)C	none (no result: Scp-1 inhibitor)
O=C(N/N=C/c1ccc([N+](=O)[O-])s1)c1cccc(Br)c1	Scp-1 inhibitor 97, STEP inh 55, LMPTP inh 75
CCCCOc1ccc(C2C(C(=O)c3ccc(C)o3)=C(O)C(=O)N2Cc2ccco2)cc1 (configuration not stated)	LMPTP inh 51.4 (no result: Scp-1 inhibitor)
CCOC(=O)c1cccc(NC(=S)N2CCN(c3ncc4c(=O)c(C(=O)O)cn(CC)c4n3)CC2)c1	LMPTP inh 70
CC(C)NC(=O)N(C)C[C@H]1Oc2ccc(NS(=O)(=O)c3cccs3)cc2C(=O)N([C@H](C)CO)C[C@@H]1C	none
CCN1C(=O)[C@H]2[C@@H](c3ccc(-c4ccc(OC)cc4)cc3)N[C@@](C)(C(=O)OC)[C@H]2C1=O	none
O=C(N/N=C/c1ccsc1)c1cc2ccccc2o1	none
Cc1ccccc1OS(=O)(=O)c1cn(C)c(=O)n(C)c1=O	none
CCc1cc(=O)oc2cc(OC(C)C(=O)NCc3ccccn3)ccc12 (configuration not stated)	none
CCN(CC)c1ccc(NC(=O)CSc2ccsc2[N+](=O)[O-])c(C)c1	DNMT1 block 53.2
O=C(NNC(=O)c1cccc2ccccc12)c1ccc(Cl)c(Cl)c1	none
COc1cc(/C=C/CNC[C@H]2O[C@@H](n3ccc(=O)[nH]c3=O)[C@H](O)[C@@H]2O)ccc1O	none
CCc1ccc(S(=O)(=O)Nc2cc(SCC(=O)O)c(O)c3ccccc23)cc1	SUMO1-SIM PPI 44.7
O=S(=O)(Cc1ccccc1)Nn1cnnc1	SUMO1-SIM PPI 60.2
Cc1cc(C)cc(NC(=O)NN2C(C)CCCC2C)c1 (configuration not stated)	SUMO1-SIM PPI 54.4
C=CCOC(=O)c1[nH]c2c(c1C)C(=O)CC(c1ccco1)C2 (configuration not stated)	Scp-1 inhibitor 60 (no result: SUMO1-SIM PPI, DNMT1 block, STEP inh, LMPTP inh)
COc1ccccc1C(=O)NC(=O)COC(=O)c1cccc(NC(C)=O)c1	none
O=C(O)CN1C(=O)/C(=C2\SC(=S)N(C(Cc3ccccc3)C(=O)O)C2=O)c2ccccc21 (configuration not stated)	none
Cn1nc(-c2ccccc2)nc1-c1ccccc1	none
OC(c1ccc(F)c(F)c1)c1nc(-c2cccc(C(F)(F)F)c2)cs1 (configuration not stated)	none (no result: Scp-1 inhibitor)
Cc1c(C(=O)O)cccc1-c1ccc(/C=C2\SC(=O)NC2=O)o1	none
COCCN1CC(CNC(=O)c2cc(COc3ccccc3SC)on2)CC1=O (configuration not stated)	none
COc1ccc(S(=O)(=O)Nc2ccccc2C(=O)N2CCOCC2)cc1C	none
COc1ccc(OC)c(/C=C/c2ccnc3ccccc23)c1	none
O=C(Nc1ccccc1-c1ccccc1)c1ccccc1	none
O=c1cc(CN2CCCCCCC2)c2ccccc2o1	LMPTP inh 53 (no result: Scp-1 inhibitor)
O=C1NC[C@@H](CCCCN2C[C@H](Cc3ccc(O)cc3)N(CCc3ccc(O)cc3)C(=O)C2=O)N(CCc2ccccc2)C1=O	none (no result: Scp-1 inhibitor, DNMT1 block, STEP inh)
CC(O)(c1ccc(F)c(F)c1)c1nc(-c2ccc(F)c(Cl)c2)cs1 (configuration not stated)	none (no result: Scp-1 inhibitor)
CN(C)CCNC(=O)c1cccc2nc3cccc(F)c3nc12	DNMT1 block 55
O=C(NCc1ccccc1)C(C1CC1)n1c(=O)c(-c2cc3ccccc3[nH]2)nc2ccccc21 (configuration not stated)	none (no result: Scp-1 inhibitor, DNMT1 block, STEP inh)
Cc1ccc(C)n1-c1sccc1C(=O)O	SUMO1-SIM PPI 66.3, Scp-1 inhibitor 79.9, DNMT1 block 106.8, STEP inh 75.0
CC(C)(O)C1Cc2cc(/C=C/C(=O)O)c(O)cc2O1 (configuration not stated)	Scp-1 inhibitor 95.1
C[C@H](CO)N1C[C@H](C)[C@@H](CN(C)C(=O)Nc2ccc(C(F)(F)F)cc2)Oc2ccc(NC(=O)Nc3ccc(C(F)(F)F)cc3)cc2C1=O	none
COc1ccc(C=NNc2ccc(S(=O)(=O)Nc3ccccc3C(=O)O)cc2[N+](=O)[O-])c(OC)c1	SUMO1-SIM PPI 56, LMPTP inh 52
Cc1ccc(NC(=O)C2(C)CCN2C(=O)Cc2cc(F)ccc2F)cc1 (configuration not stated)	none (no result: Scp-1 inhibitor)
O=c1[nH]c2cc(Cl)ccc2n1-c1ccccc1	SUMO1-SIM PPI 40.1
CC(=O)Oc1cc2cccc(OC(C)=O)c(=O)c2c(OC(C)=O)c1OC(C)=O	Scp-1 inhibitor 58.2, DNMT1 block 59.1
CCOc1cc(/C=C2\C(=O)N(c3ccc(C(N)=O)cc3)N=C2C)ccc1OC(=O)c1cccs1	SUMO1-SIM PPI 74.5
COc1ccc(CNC(=O)Nc2nc(C(N)Cc3ccc(Cl)cc3)cs2)cc1 (configuration not stated)	none (no result: Scp-1 inhibitor)
COc1cccc(-c2csc3nnc(SCC(=O)c4ccc(NC(C)=O)cc4)n23)c1	SUMO1-SIM PPI 42.6
COC(=O)c1c(NC(=O)COC(=O)c2ccccc2O)sc2c1CCCCC2	none
COC(=O)C1C2C=CC(C3CC23)C1C(=O)OCC(=O)c1ccccc1 (configuration not stated)	SUMO1-SIM PPI 45
CS/C(=N\S(=O)(=O)c1cccs1)NC(=O)CSc1nc2ccccc2s1	SUMO1-SIM PPI 38!
COc1ccc(-c2nc(CN3CCC(C(=O)N4CCOCC4)CC3)c(C)o2)cc1OC	none
Cc1ccc(NC(=O)CN2C(=O)S/C(=C/c3ccc(-c4cccc(C(=O)O)c4)o3)C2=O)cc1	Scp-1 inhibitor 64.9, DNMT1 block 55.6, STEP inh 40.5, LMPTP inh 64.2
Cc1noc(C)c1S(=O)(=O)Nc1ccc2c(c1)C(=O)N([C@H](C)CO)C[C@H](C)[C@@H](CN(C)C(=O)Nc1ccccc1)O2	Scp-1 inhibitor 79
COc1ccc(-c2cc(C(=O)NN)n(-c3ccccc3)n2)cc1	none
COc1cc(/C=C/C(=O)O)cc2c1OCCO2	none
O=C(N/N=C/c1c(O)ccc2ccccc12)c1ccc(Br)o1	Scp-1 inhibitor 99, STEP inh 77, LMPTP inh 64
N#Cc1cccc(NC(=O)CSc2ccc3c4c(cccc24)C(=O)c2ccccc2-3)c1	DNMT1 block 82
COc1ccc(C2=CC3=C(Br)C(=O)C(C)(OC(=O)C4CCCC4)C(=O)C3=CO2)cc1 (configuration not stated)	SUMO1-SIM PPI 56
O=C(CSc1nnc(NC2CCCCC2)s1)Nc1ccc2c(c1)C(=O)c1ccccc1C2=O	none
COc1cccc(NC(=O)CN(C)C(=O)Cc2c(C)nc3ccccc3c2C)c1	none
N#Cc1ccccc1OCCN1C(=O)c2ccccc2C1=O	none

Screening data: PubChem, Sanford-Burnham Center for Chemical Genomics
